Experimental data taken from ChEMBL document CHEMBL3407478, “Development of a series of aryl pyrimidine kynurenine monooxygenase inhibitors as potential therapeutic agents for the treatment of Huntington's disease” (J Med Chem, 2015).
Active and inactive are the calls of the source. The calls are words filed in the database; no cut-off is given here.

Key:
[1] = Aqueous solubility of the compound; assay type: physicochemical
[2] = Permeability from basolateral to apical side in human Caco2 cells; assay type: ADME, cell-based; settings: Caco-2, read-out: permeability
[3] = Permeability from apical to basolateral side in human Caco2 cells; assay type: ADME, cell-based; settings: Caco-2, read-out: permeability
[4] = target: Kynurenine 3-monooxygenase (Homo sapiens, UniProt O15229); test: Inhibition of KMO in human PBMC
Sequence of Kynurenine 3-monooxygenase (Homo sapiens, UniProt O15229) (O15229 whole entry): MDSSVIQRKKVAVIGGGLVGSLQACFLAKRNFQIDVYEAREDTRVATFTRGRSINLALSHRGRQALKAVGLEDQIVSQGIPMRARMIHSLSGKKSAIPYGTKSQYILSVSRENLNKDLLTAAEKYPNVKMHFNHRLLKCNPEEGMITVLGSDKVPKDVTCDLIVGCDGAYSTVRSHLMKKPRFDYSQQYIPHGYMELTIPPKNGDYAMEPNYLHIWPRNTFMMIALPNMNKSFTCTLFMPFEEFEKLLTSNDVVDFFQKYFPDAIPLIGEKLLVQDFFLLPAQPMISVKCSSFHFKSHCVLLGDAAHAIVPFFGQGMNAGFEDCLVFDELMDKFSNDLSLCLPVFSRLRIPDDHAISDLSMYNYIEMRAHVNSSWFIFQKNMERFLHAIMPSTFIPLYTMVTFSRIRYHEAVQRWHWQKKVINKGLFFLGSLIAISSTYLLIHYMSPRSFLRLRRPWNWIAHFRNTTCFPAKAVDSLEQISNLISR

[5] = target: Kynurenine 3-monooxygenase (Rattus norvegicus, UniProt O88867); test: Inhibition of KMO in rat microglia cells; assay type: cell-based
Sequence of Kynurenine 3-monooxygenase (Rattus norvegicus, UniProt O88867) (O88867 whole entry): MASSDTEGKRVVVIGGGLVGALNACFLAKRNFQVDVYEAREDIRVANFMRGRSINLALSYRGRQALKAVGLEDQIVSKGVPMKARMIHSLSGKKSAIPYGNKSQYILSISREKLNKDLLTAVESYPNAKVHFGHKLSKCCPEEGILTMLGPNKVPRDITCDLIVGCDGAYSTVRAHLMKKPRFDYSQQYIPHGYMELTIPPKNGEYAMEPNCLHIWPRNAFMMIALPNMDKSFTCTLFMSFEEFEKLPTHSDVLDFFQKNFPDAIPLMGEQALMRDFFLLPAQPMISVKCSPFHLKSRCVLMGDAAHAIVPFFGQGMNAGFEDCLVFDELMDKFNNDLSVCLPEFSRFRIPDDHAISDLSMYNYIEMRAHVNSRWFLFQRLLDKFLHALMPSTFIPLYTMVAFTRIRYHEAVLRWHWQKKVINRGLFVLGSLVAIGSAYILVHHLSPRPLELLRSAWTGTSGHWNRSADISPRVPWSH
How it was run: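 Freshly isolated neonatal rat microglial cultures, induced to express KMO by a pro-inflammatory protocol. Exogenous KYN added; conversion to 3-HK monitored by mass spectrometry.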

[6] = test system: Plasma; test: Dose normalized AUC (0 to infinity) in Sprague-Dawley rat plasma at 6.2 mg equivalents/kg, iv; assay type: ADME, cell-free
[7] = Clearance in Sprague-Dawley rat plasma at 6.2 mg equivalents/kg, iv; assay type: ADME, cell-free
[8] = MRT in Sprague-Dawley rat plasma at 6.2 mg equivalents/kg, iv; assay type: ADME, cell-free
How it was run: (§1)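 Nonfasted male Sprague-Dawley rats (300−370 g). Single iv tail-vein dose of 6.2 mg equiv/kg (1.24 mg equiv/mL in DMSO:PEG400:water 10:40:50) or oral gavage of 12 mg equiv/kg (1.20 mg equiv/mL in 10% hydroxypropyl-β-cyclodextrin). Terminal bleeds under isoflurane (N = 3) at 0.083−24 h; heparin plasma; tissues snap-frozen.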

[9] = test system: Plasma; test: Dose normalized AUC (0 to infinity) in Sprague-Dawley rat plasma at 12 mg equivalents/kg, po; assay type: ADME, cell-free
[10] = Tmax in Sprague-Dawley rat plasma at 12 mg equivalents/kg, po; assay type: ADME, cell-free; how it was run: as §1
[11] = Tmax in Sprague-Dawley rat brain at 6.2 mg equivalents/kg, iv; assay type: ADME, tissue-based; how it was run: as §1
[12] = test system: Brain; test: Dose normalized Cmax in Sprague-Dawley rat brain at 12 mg equivalents/kg, po; assay type: ADME, tissue-based; settings: in vivo
[13] = test system: Plasma; test: Dose normalized AUC (0 to infinity) in Sprague-Dawley rat plasma at 10 mg equivalents/kg, po after 0.25 to 12 hrs; assay type: ADME, organism-based; settings: in vivo
How it was run: (§2)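 Male Sprague-Dawley rats given a single oral dose of 10 mg equiv/kg as a 2 mg equiv/mL solution in 10% hydroxypropyl-β-cyclodextrin. Plasma, liver, kidney, cortex, striatum and CSF levels were measured from 0.25 to 12 h. Brain tissue was taken from nonperfused brains. CSF AUCN covers 0–8 h because the elimination phase was undefined.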

[14] = Tmax in Sprague-Dawley rat plasma at 10 mg equivalents/kg, po after 0.25 to 12 hrs; assay type: ADME, organism-based
How it was run: (§3)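 Fed male Sprague-Dawley rats given a single oral dose of 10 mg equiv/kg as 2 mg equiv/mL in 10% hydroxypropyl-β-cyclodextrin. Plasma, CSF, kidney, liver, and cortex and striatum from nonperfused brains sampled from 0.25 to 12 h.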

[15] = Tmax in Sprague-Dawley rat CSF at 10 mg equivalents/kg, po after 0.25 to 12 hrs; assay type: ADME, organism-based, Cerebrospinal fluid; how it was run: as §3
[16] = test system: Striatum; test: Dose normalized AUC (0 to infinity) in Sprague-Dawley rat striatum at 10 mg equivalents/kg, po after 0.25 to 12 hrs; assay type: ADME, organism-based; settings: in vivo; how it was run: as §2
[17] = test system: Striatum; test: Dose normalized Cmax in Sprague-Dawley rat striatum at 10 mg equivalents/kg, po after 0.25 to 12 hrs; assay type: ADME, organism-based; settings: in vivo; how it was run: as §2
[18] = Tmax in Sprague-Dawley rat striatum at 10 mg equivalents/kg, po after 0.25 to 12 hrs; assay type: ADME, organism-based; how it was run: as §3
[19] = Half life in Sprague-Dawley rat striatum at 10 mg equivalents/kg, po after 0.25 to 12 hrs; assay type: ADME, organism-based; how it was run: as §2
[20] = test system: Kidney; test: Dose normalized AUC (0 to infinity) in Sprague-Dawley rat kidney at 10 mg equivalents/kg, po after 0.25 to 12 hrs; assay type: ADME, organism-based; settings: in vivo; how it was run: as §2
[21] = Half life in Sprague-Dawley rat kidney at 10 mg equivalents/kg, po after 0.25 to 12 hrs; assay type: ADME, organism-based; how it was run: as §2
[22] = test system: Liver; test: Dose normalized Cmax in Sprague-Dawley rat liver at 10 mg equivalents/kg, po after 0.25 to 12 hrs; assay type: ADME, organism-based; settings: in vivo; how it was run: as §2
[23] = Tmax in Sprague-Dawley rat liver at 10 mg equivalents/kg, po after 0.25 to 12 hrs; assay type: ADME, organism-based; how it was run: as §3
[24] = Half life in Sprague-Dawley rat liver at 10 mg equivalents/kg, po after 0.25 to 12 hrs; assay type: ADME, organism-based; how it was run: as §2
[25] = test system: Brain; test: Dose normalized AUC (0 to infinity) in wild-type FVB/N mouse brain at 5 mg equivalents/kg, iv by LC-MS/MS analysis; assay type: ADME, organism-based; settings: in vivo
How it was run: (§4)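 Male mice given a single 5 mg equiv/kg iv bolus: FVB wild type, Bcrp(−/−), Mdr1a/b(−/−) and Mdr1a/b(−/−)/Bcrp(−/−). Brain and plasma concentration–time profiles were used to derive dose-normalized AUC (0–infinity).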

[26] = test system: Plasma; test: Dose normalized AUC (0 to infinity) in BCRP and MDR1a knock out FVB/N mouse plasma at 5 mg equivalents/kg, iv by LC-MS/MS analysis; assay type: ADME, organism-based; settings: in vivo; how it was run: as §4
[27] = test system: Rattus norvegicus; test: Inhibition of KMO in Sprague-Dawley rat plasma assessed as time duration for elevation in kynurenine plasma level at 10 mg/kg, po by […] analysis; assay type: functional
How it was run: (§5)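 Sprague-Dawley rats given a single 10 mg/kg oral dose. KYN, 3-HK, KYNA and AA were quantified in plasma by LC-MS/MS at multiple time points.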

[28] = test system: Rattus norvegicus; test: Inhibition of KMO in Sprague-Dawley rat plasma assessed as time duration for elevation in kynurenic acid plasma level at 10 mg/kg, po by […] analysis; assay type: functional; how it was run: as §5
[29] = test system: Rattus norvegicus; test: Inhibition of KMO in Sprague-Dawley rat plasma assessed as time duration for elevation in anthranilic acid plasma level at 10 mg/kg, po by […] analysis; assay type: functional; how it was run: as §5
[30] = test system: Rattus norvegicus; test: Inhibition of KMO in Sprague-Dawley rat plasma assessed as time duration for reduction in 3-HK plasma level at 10 mg/kg, po by […] analysis; assay type: functional; how it was run: as §5
[31] = AUC (0 to 240 mins) in Sprague-Dawley rat striatal extracellular fluid at 10 mg/kg, po by […] analysis; assay type: ADME, organism-based; parameters: time < 4 hr, dose 10 mg/kg, route oral
How it was run: (§6)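 Freely moving Sprague-Dawley rats given 10 mg/kg po, with a microdialysis probe implanted in the striatum. Dialysate was sampled over 0–240 min for free compound and for KYN, KYNA, AA and 3-HK, quantified by LC-MS/MS. Metabolite changes were compared with t = 0 min by 2-way ANOVA.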

[32] = test system: Rattus norvegicus; test: Inhibition of KMO in Sprague-Dawley rat brain assessed as time duration for elevation in kynurenine plasma level at 10 mg/kg, po by […] analysis; assay type: functional
[33] = test system: Rattus norvegicus; test: Inhibition of KMO in Sprague-Dawley rat striatum brain microdialysate assessed as time duration for elevation in anthranilic acid level at 10 mg/kg, po by […] analysis; assay type: functional; how it was run: as §6
[34] = test system: Rattus norvegicus; test: Inhibition of KMO in po dosed Sprague-Dawley rat plasma assessed as elevation in kynurenic acid plasma level by […] analysis; assay type: functional, organism-based
[35] = test system: Rattus norvegicus; test: Inhibition of KMO in po dosed Sprague-Dawley rat plasma assessed as elevation in anthranilic acid plasma level by […] analysis; assay type: functional, organism-based
[36] = test system: Rattus norvegicus; test: Inhibition of KMO in po dosed Sprague-Dawley rat plasma assessed as reduction in 3-hydroxykynurenice acid plasma level by […] analysis; assay type: functional, organism-based
[37] = Oral bioavailability in Sprague-Dawley rat plasma at 12 mg equivalents/kg

solubility [1]: > 1000 µg/mL
Papp B→A [2]: 30.4 ×10⁻⁶ cm/s
Papp A→B [3]: 18.7 ×10⁻⁶ cm/s
IC50 [4]: 82 nM
IC50 [5]: 72 nM
AUC/dose [6]: 12 µM·kg·h/mg
clearance [7]: 4.83 mL/min/kg
MRT [8]: 66 min
AUC/dose [9]: 7.6 µM·kg·h/mg
Tmax [10]: 60 min
Tmax [11]: 4.98 min
Cmax/dose [12]: 0.035 µM·kg/mg
AUC/dose [13]: 5.3 µM·kg·h/mg
Tmax [14]: 30 min
Tmax [15]: 30 min
AUC/dose [16]: 0.1 µM·kg·h/mg
Cmax/dose [17]: 0.047 µM·kg/mg
Tmax [18]: 30 min
half-life [19]: 138 min
AUC/dose [20]: 70 µM·kg·h/mg
half-life [21]: 120 min
Cmax/dose [22]: 9.3 µM·kg/mg
Tmax [23]: 30 min
half-life [24]: 150 min
AUC/dose [25]: 0.066 µM·kg·h/mg
AUC/dose [26]: 3.6 µM·kg·h/mg
AUC(0-t) at 4 h [31]: 0.066 µM·h
bioavailability [37]: 64%
Structure (SMILES): O=C(O)c1cc(-c2ccc(OC3CC3)c(Cl)c2)ncn1
Time [27]: 8 h
Time [28]: 8 h
Time [29]: 8 h
Time [30]: 8 h
Time [32]: >=4 hr
Time [33]: 40 min
inhibition [34]: Dose-dependent effect
inhibition [35]: Dose-dependent effect
inhibition [36]: Active
